One may read the GI50 as the concentration that inhibits growth by half.

The test system of test [1] is 25TAG (5′-FAM, 3′-TAMRA) (DNA, G4) TAGGGTTAGGGTTAGGGTTAGGGTT
As to the kind of experiment: fluorescence melting. To be noted: 100 mM KCl; 10 mM LiAsO2Me2, pH 7.2; 0.4 μM compound, 0.2 μM DNA.

For test [2], the system named is T98G cells (multidrug-resistant glioblastoma). Put plainly: Cytotoxicity assay. The test is classed as cell-based. To be noted: Homo sapiens, 96 h, read-out: GI50, T98G. In a few lines:
(§1)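 Adherent cells grown in MEM GlutaMAX with 10 % FBS, 1 % penicillin/streptomycin and 1 % non-essential amino acids at 37 °C, 5 % CO₂, passaged with TrypLE. Cells were plated at 0.125×10⁵ cells mL⁻¹ and test compound in DMSO was added after 4 h ([…], 0.5 % v/v DMSO). After 96 h, CellTiter-Glo luminescence was read and viability expressed relative to the DMSO control. Each condition was run at least three times, with two technical replicates per plate.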

Test [3] relates to A549 cells (cisplatin-resistant non-small-cell lung carcinoma). Put plainly: Cytotoxicity assay. The test is classed as cell-based, human. The conditions noted are these: for GI50: Homo sapiens, A549, 96 h, read-out: GI50, A549. The essentials: as §1
The subject of test [4] is MRC-5 cells (noncancerous lung fibroblast). Put plainly: Cytotoxicity assay. The test is classed as cell-based. To be noted: Homo sapiens, MRC5, 96 h, read-out: GI50, MRC-5. The essentials: as §1
Test [5] concerns 25TAG (G4-DNA, hybrid-2, variant of human telomeric sequence). As to the kind of experiment: Fluorescence-melting experiments. In kind it is binding. To be noted: pure ligand 0.4 μM, DNA 0.2 μM. The essentials: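 FAM/TAMRA-labelled oligonucleotides were annealed (95 °C, 5 min) at 0.23 μM in target-specific buffer. Final concentrations were 0.2 μM DNA and 1 μM ligand; as-synthesized mixtures were diluted in buffer without further treatment, and pure ligands were run at 0.1–1.0 μM. Melting used a 0.5 °C min⁻¹ ramp with FAM-channel fluorescence. Tm came from first-derivative peaks, and ΔTm was the difference of means from three experiments. ΔTm detection tops out at 36 °C (96 °C).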

As for `C[n+]1cc(NC(=O)c2ccc3ccc4ccc(C(=O)Nc5cc6ccccc6[n+](C)c5)nc4c3n2)cc2ccccc21`, in test [1], the ΔT m was over 30 °C.
Consider `C[n+]1cccc2cc(C=NNC(=O)c3ccc4ccc5ccc(C(=O)NN=Cc6ccc7c(ccc[n+]7C)c6)nc5c4n3)ccc21.[I-].[I-]` [3Ef], for which the GI50 in test [2] was 11.2 ± 1.4 µM; in test [3], 400 ± 60 nM; in test [4] it was 26.7 ± 2.4 µM. For the same compound, the “selectivity index, A549 with respect to MRC-5 cells” value in test [3] (ratio of GI50 values, 96 h) is reported as about 67.
As for `O=C(NN=Cc1ccc(C[n+]2ccccc2)cc1)c1ccc2ccc3ccc(C(=O)NN=Cc4ccc(C[n+]5ccccc5)cc4)nc3c2n1.[Br-].[Br-]` [3Ei], the “ΔTm, 25TAG, pure ligands” value in test [5] is over 30 °C. Besides, the concentration for 50% growth inhibition (GI50) in test [2] was 29.7 ± 2 µM; in test [3] it was 3200 ± 600 nM; in test [4], 59.1 ± 5.5 µM.
